B1: NELF-E aptamer (parent)
chain: CCCAACGACUGCCGAGCGAGAUUACGCUUGAGCGCCCCACUGAGGAUGCCCACGGGCGAUUGGGGCACGG

Variants of: B1
Assay: HiTS-RAP
Conditions: with NELF-E (Drosophila)
Outline: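 Aptamer DNA templates carrying a T7 promoter and ter site were sequenced on an Illumina GAIIx flowcell, then transcribed in situ by T7 RNA polymerase and halted by GST-Tus (30 minutes, 37°C). Clusters were imaged after 30-minute room-temperature equilibration with NELF-E-mOrange at 0.064 to 1000 nM in HEPES binding buffer, and only the first binding curve was used. Intensities were normalised to sequencing intensity and averaged per sequence. Kd came from weighted Hill fits, keeping fits with variance below 1,000,000.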

Variant | Kd
C6U G11A | 5.43 nM
C6U G11U | 6.12 nM
G7A U22G | 7 nM
A5U G55U | 8.79 nM
A5U G55A | 7.03 nM
C6U U61A | 38.1 nM
A5G G14U | 6.38 nM
A5G G14A | 6.54 nM
A5U G7A | 6.51 nM
A5U G7U | 6.92 nM
A5U A19U | 6 nM
A5U A19G | 7.47 nM
A5U | 5.66 nM
C6A C13G | 5.49 nM
A5U G20A | 6.68 nM
A5U G20U | 7.83 nM
C6G A43G | 34.4 nM
C6G A43U | 87.2 nM
C6U A19G | 6.06 nM
A5U A21U | 6.61 nM
A5U A21G | 7.74 nM
A5U C53U | 4.46 nM
G7A G14U | 6.75 nM
C6U A24G | 5.94 nM

Variant | Kd
A5U G32A | 4.34 nM
A5G G16A | 6.56 nM
A5G G16U | 7.42 nM
A5U G11A | 7.76 nM
A5U G11U | 6.52 nM
C6G C53G | 7.67 nM
C6G C53U | 4.15 nM
C6G A59U | 25.7 nM
C6G A59G | 54.9 nM
A5G G26A | 5.29 nM
A5G G26U | 7.39 nM
C6U G16U | 6.67 nM
A5U A52G | 7.25 nM
A5U A52U | 18.4 nM
A5G G11A | 6.61 nM
A5G G11U | 6.9 nM
C6G U61G | 7 nM
C6G U61A | 38.7 nM
C6G U61C | 74.8 nM
C6G U41C | 64.8 nM
C6G U41G | 5.12 nM
C6G U41A | 103 nM
A5U A46G | 34.6 nM
C6A C9G | 7.55 nM

Variant | Kd
G7A G63A | 14.4 nM
C6G C13U | 4.96 nM
C6G C13G | 5.09 nM
A5U G56U | 6.51 nM
A5U G56A | 7.71 nM
A5U A39G | 8.51 nM
A5U A39U | 29.7 nM
G7A G11U | 7.32 nM
C6G U28A | 5.13 nM
C6G U28C | 9 nM
C6G U28G | 6.54 nM
A5U C12U | 6.37 nM
A5U C12G | 6.84 nM
A5U C6U | 4.75 nM
A5U C6A | 7.45 nM
A5U C6G | 5.7 nM
C6A C17G | 7.95 nM
A5G G20A | 6.58 nM
A5G G20U | 6.78 nM
C6G G56A | 8.34 nM
C6G G56U | 4.89 nM
A5U A24U | 6.21 nM
A5U A24G | 6.39 nM
C6G G11U | 5.8 nM

Variant | Kd
C6G G11A | 6.31 nM
C6U C12U | 6.16 nM
C6U C12G | 5.7 nM
A5U G18A | 5.46 nM
A5G U28G | 7.79 nM
A5G U28C | 10.2 nM
C6G U29A | 5.51 nM
C6G U29G | 4.97 nM
C6G U29C | 4.69 nM
A5G U23A | 5.47 nM
A5G U23G | 6.21 nM
A5G U23C | 5.22 nM
G7A A19U | 8.57 nM
C6G G30U | 6.84 nM
C6G G30A | 4.52 nM
A5U C50U | 15 nM
C6G G48A | 11.6 nM
C6G G48U | 5.75 nM
A5U C66U | 4.52 nM
C6G A46U | 56.8 nM
C6G A46G | 40.5 nM
G7A U23G | 5.95 nM
C6U G54A | 14.5 nM
A5U C17U | 6.66 nM

Variant | Kd
A5U C17G | 6.36 nM
C6U A59G | 69.1 nM
C6G C51U | 7.16 nM
C6A A8U | 7.06 nM
C6U G20U | 8.79 nM
C6U A52U | 23.1 nM
A5G G62A | 13.5 nM
C6G C40G | 8.23 nM
C6G C40U | 70.3 nM
C6G C49U | 20.2 nM
C6G C49G | 8.75 nM
A5G U60C | 11.3 nM
C6G G65U | 6.3 nM
C6G G65A | 4.46 nM
C6G C12U | 5.53 nM
C6G C12A | 6.77 nM
C6G C12G | 5.68 nM
C6G G16A | 5.84 nM
C6G G16U | 6.81 nM
C6G A24U | 8.62 nM
C6G A24G | 5.79 nM
G7A C12G | 6.93 nM
C6U A21G | 7.12 nM
A5U U23A | 5.58 nM

Variant | Kd
A5U U23G | 6.01 nM
G7A A24G | 6.73 nM
A5G G56U | 7.96 nM
A5G G56A | 11.2 nM
C6G C38U | 10.4 nM
C6G C38A | 45.1 nM
G7A C13G | 6.51 nM
C6U A8G | 6.02 nM
C6U A8U | 7.13 nM
C6G C50U | 16.1 nM
C6G C50G | 5.53 nM
C6U U10G | 5.57 nM
C6G C17G | 5.02 nM
C6G C17U | 6.03 nM
A5U U28G | 7.17 nM
A5U U28C | 7.9 nM
C6G U47G | 6.93 nM
C6G U47A | 10.5 nM
C6G G20U | 6.34 nM
C6G G20A | 6.35 nM
C6U A15U | 6.25 nM
C6G G14U | 6.12 nM
C6G G14A | 5.15 nM
A5G G64A | 8.07 nM

Variant | Kd
C6G C33G | 5.77 nM
C6G C33U | 5.41 nM
C6G C35G | 7.18 nM
C6G C35U | 16.8 nM
C6A U22G | 7.16 nM
A5G U61C | 64.6 nM
A5G U61A | 37.8 nM
G7A U10G | 5.66 nM
A5U G64A | 8.76 nM
A5U C13G | 5.56 nM
A5U C13U | 7.12 nM
A5G G18U | 6.11 nM
A5G G18A | 5.15 nM
A5U A43U | 99.1 nM
A5U A43G | 15.1 nM
C6A U23G | 7.03 nM
C6G A21U | 5.06 nM
C6G A21G | 5.74 nM
A5G U47G | 7.6 nM
A5G U22G | 5.89 nM
A5G U22C | 5.45 nM
A5U C57U | 6.5 nM
A5G G45U | 7.32 nM

— the RNAGym collection of RNA variant scans (doi:10.1038/nmeth.2970)
